Source: ChEMBL document CHEMBL3045357, “DNA adducts as biomarkers for oxidative and genotoxic stress from pesticides in crop plants” (J Agric Food Chem, 2008)

Assays:
Format in all cases: organism-based
Conditions in all cases: in vivo, other, 336 h
Glycine max [1] = assay: Genotoxicity in Glycine max (soybean) exposed to compound through spray 4 times over 2 weeks assessed as relative adduct level A6 measured per 10^9 nucleotides using HX-dG internal standard using [32P]labeling based autoradiography relative to untreated control
Summary of the method: (§1)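 Plants (2–6 weeks grown), groups of 2–4, sprayed 4 times over 2 weeks with formulations diluted per label (chlorothalonil 1:256, carbaryl 1:64 in water); controls water-sprayed. DNA from 1 g leaf via DNeasy Maxi kit. 10 µg DNA digested with micrococcal nuclease/spleen phosphodiesterase (4 h, 37 °C), NP1-enriched (45 min, 37 °C), labelled with [γ-32P]ATP/T4 kinase (45 min, 37 °C).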

Glycine max [2] = assay: Genotoxicity in Glycine max (soybean) exposed to compound through spray 4 times over 2 weeks assessed as relative adduct level A5 measured per 10^9 nucleotides using HX-dG internal standard using [32P]labeling based autoradiography relative to untreated control; summary of the method: as §1
Glycine max [3] = assay: Genotoxicity in Glycine max (soybean) exposed to compound through spray 4 times over 2 weeks assessed as relative adduct level A4 measured per 10^9 nucleotides using HX-dG internal standard using [32P]labeling based autoradiography relative to untreated control; summary of the method: as §1
Glycine max [4] = assay: Genotoxicity in Glycine max (soybean) exposed to compound through spray 4 times over 2 weeks assessed as relative adduct level A3 measured per 10^9 nucleotides using HX-dG internal standard using [32P]labeling based autoradiography relative to untreated control; summary of the method: as §1
Glycine max [5] = assay: Genotoxicity in Glycine max (soybean) exposed to compound through spray 4 times over 2 weeks assessed as relative adduct level A6 measured per 10^9 nucleotides using [32P]labeling based autoradiography relative to untreated control; summary of the method: as §1
Glycine max [6] = assay: Genotoxicity in Glycine max (soybean) exposed to compound through spray 4 times over 2 weeks assessed as relative adduct level A5 measured per 10^9 nucleotides using [32P]labeling based autoradiography relative to untreated control; summary of the method: as §1
Glycine max [7] = assay: Genotoxicity in Glycine max (soybean) exposed to compound through spray 4 times over 2 weeks assessed as relative adduct level A4 measured per 10^9 nucleotides using [32P]labeling based autoradiography relative to untreated control; summary of the method: as §1
Glycine max [8] = assay: Genotoxicity in Glycine max (soybean) exposed to compound through spray 4 times over 2 weeks assessed as relative adduct level A3 measured per 10^9 nucleotides using [32P]labeling based autoradiography relative to untreated control; summary of the method: as §1
Glycine max [9] = assay: Genotoxicity in Glycine max (soybean) exposed to compound through spray 4 times over 2 weeks assessed as relative adduct level A2 measured per 10^9 nucleotides using [32P]labeling based autoradiography relative to untreated control; summary of the method: as §1
Glycine max [10] = assay: Genotoxicity in Glycine max (soybean) exposed to compound through spray 4 times over 2 weeks assessed as relative adduct level A1 measured per 10^9 nucleotides using [32P]labeling based autoradiography relative to untreated control; summary of the method: as §1
Glycine max [11] = assay: Genotoxicity in Glycine max (soybean) exposed to compound through spray 4 times over 2 weeks assessed as HNE-dG adducts using [32P]labeling based autoradiography (reference value: 34 cpm); summary of the method: as §1
Glycine max [12] = assay: Genotoxicity in Glycine max (soybean) exposed to compound through spray 4 times over 2 weeks assessed as relative adduct level A2 measured per 10^9 nucleotides using HX-dG internal standard using [32P]labeling based autoradiography relative to untreated control; summary of the method: as §1
Glycine max [13] = assay: Genotoxicity in Glycine max (soybean) exposed to compound through spray 4 times over 2 weeks assessed as relative adduct level A1 measured per 10^9 nucleotides using HX-dG internal standard using [32P]labeling based autoradiography relative to untreated control; summary of the method: as §1
Glycine max [14] = assay: Genotoxicity in Glycine max (soybean) exposed to compound through spray 4 times over 2 weeks assessed as HX-dG adducts using [32P]labeling based autoradiography; summary of the method: as §1
Glycine max [15] = assay: Genotoxicity in Glycine max (soybean) exposed to compound through spray 4 times over 2 weeks assessed as HNE-dG adducts measured per 10^9 nucleotides using [32P]labeling based autoradiography (reference value: 2 no unit); summary of the method: as §1
Glycine max [16] = assay: Genotoxicity in Glycine max (soybean) exposed to compound through spray 4 times over 2 weeks assessed as HX-dG adducts measured per 10^9 nucleotides using [32P]labeling based autoradiography; summary of the method: as §1

CCOP(=S)(OCC)Oc1cc(C)nc(C(C)C)n1 [DIMPYLATE]
Activity (Glycine max [1]): 1396 cpm | Activity (Glycine max [2]): 341 cpm | Activity (Glycine max [3]): 927 cpm | Activity (Glycine max [4]): 1377 cpm | Activity (Glycine max [5]): 27 | Activity (Glycine max [6]): 7 | Activity (Glycine max [7]): 18 | Activity (Glycine max [8]): 27 | Activity (Glycine max [9]): 49 | Activity (Glycine max [10]): 1 | Activity (Glycine max [11]): 1679 cpm | Activity (Glycine max [12]): 2483 cpm | Activity (Glycine max [13]): 46 cpm | Activity (Glycine max [14]): 1823 cpm | Activity (Glycine max [15]): 33 | Activity (Glycine max [16]): 47
